# Measured values as given in article PMC2771698 (Journal of medicinal chemistry, 2009).
# Where “and” joins values, the source holds several entries; their conditions need not be identical. Identical values can stand only once. Like-named read-outs stand apart in the source and are kept apart here.
# Assays:
# [1] = cited from earlier work
# T. cruzi amastigotes = experiment: T. cruzi; assay type: cell-based, Trypanosoma cruzi; conditions: read-out: EC50 T. cruzi
# Summary of the method: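 β-galactosidase-expressing Tulahuen strain grown as intracellular amastigotes in murine 3T3 fibroblasts, 96-well format, colorimetric read-out. Test compounds HPLC-purified to a single peak, with ≥95% estimated purity by 1H NMR. Each tested in triplicate to derive EC50.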
# T. cruzi = experiment: PCR detection of T. cruzi parasitemia in blood of treated mice at day 100; assay type: in vivo; conditions: for PCR parasite detection after 100 days post infection: days 7–27 post-infection, groups of 6
# [2] = tested on: T. cruzi trypomastigotes (Tulahuen strain); experiment: Efficacy in mice infected with T. cruzi; assay type: in vivo; conditions: days 7–27 post-infection
# Summary of the method: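 Female BALB/c mice (7–8 weeks) infected subcutaneously with 1×10^4 Tulahuen trypomastigotes; treatment began day 7 post-infection. Groups of 6 dosed by oral gavage twice daily for 21 days, 100 µL per dose in 20% (w/v) hydroxypropyl β-cyclodextrin; vehicle-only group included. Parasitemia counted in 5 µL tail blood under coverslip, 50 high-power fields, through day 97. Pre-morbid mice euthanized; survivors sacrificed day 100.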
# [3] = Single oral dose pharmacokinetics in BALB/c mice; assay type: in vivo; conditions: single dose 50 mg/kg oral gavage; for AUC 0_5hr, Mouse 1, 2, 3 / Tmax, Mouse 1, 2, 3 / Cmax, Mouse 1, 2, 3: Balb/c mice, individual mice, 50 mg/kg; for Cmax, Mouse 1, 2, 3: plasma
# [4] = mice and rats; cited from earlier work
# [5] = 50 mg/kg oral gavage twice per day
# [6] = 20 mg/kg oral gavage twice per day
smiles,measurement,setting,value
c1ccc(-c2ccc(Cn3cncc3CNc3ccc(-c4cncs4)c(-c4ccccc4)c3)cc2)cc1 [Compound 27a],pharmacokinetic profile in mice,[1],good pharmacokinetic profile
c1ccc(-c2ccc(Cn3cncc3CNc3ccc(-c4nc5ccccc5s4)c(-c4ccccc4)c3)cc2)cc1 [Compound 27d],pharmacokinetic profile in mice,[1],good pharmacokinetic profile
CC(C)c1ccc(Cn2cncc2CNc2ccc(-c3nc4ccccc4s3)c(-c3ccccc3)c2)cc1 [Compound 32a],EC50,"T. cruzi amastigotes; Table 3, general structure III",860 nM
CCc1ccc(Cn2cncc2CNc2ccc(-c3nc4ccccc4s3)c(-c3ccccc3)c2)cc1 [Compound 32b],EC50,"T. cruzi amastigotes; Table 3, general structure III",190 nM
Fc1ccc(Cn2cncc2CNc2ccc(-c3nc4ccccc4s3)c(-c3ccccc3)c2)c(F)c1 [Compound 32d],EC50,"T. cruzi amastigotes; Table 3, general structure III",630 nM
Cc1ccccc1-c1ccc(Cn2cncc2CNc2ccc(-c3nc4ccccc4s3)c(-c3ccccc3)c2)cc1 [Compound 32f],EC50,"T. cruzi amastigotes; Table 3, general structure III",180 nM
Cc1ccccc1-c1cc(NCc2cncn2Cc2ccc(-c3ccccc3)cc2)ccc1-c1nc2ccccc2s1 [Compound 32g],EC50,"T. cruzi amastigotes; Table 3, general structure III",42 nM
Cc1cccc(-c2cc(NCc3cncn3Cc3ccc(-c4ccccc4)cc3)ccc2-c2nc3ccccc3s2)c1C [Compound 32h],EC50,"T. cruzi amastigotes; Table 3, general structure III",101 nM
c1ccc(Cn2cncc2CNc2cccc(-c3ccccc3)c2)cc1 [Compound 35e],EC50,"T. cruzi amastigotes; Table 4, general structure IV",400 nM
Cc1ccccc1-c1cccc(NCc2cncn2Cc2ccccc2)c1 [Compound 35g],EC50,"T. cruzi amastigotes; Table 4, general structure IV",310 nM
Cc1cccc(-c2cccc(NCc3cncn3Cc3ccccc3)c2)c1C [Compound 35i],EC50,"T. cruzi amastigotes; Table 4, general structure IV",300 nM
c1ccc(Cn2cncc2CNc2cccc(-c3cccnc3)c2)cc1 [Compound 35j],EC50,"T. cruzi amastigotes; Table 4, general structure IV",760 nM
"Nc1cc(-c2ccccc2)ccc1Cn1cncc1CNc1ccc(Cl)c(-c2ccccc2)c1 [Compound 44a, (6-Chloro-biphenyl-3-yl)-[3-(3-amino-biphenyl-4-ylmethyl)-3H-imidazol-4-ylmethyl]-amine]",PCR parasite detection after 100 days post infection,T. cruzi; [5],6 of 6 mice
same,suppression of parasitemia in blood (microscopy),[2]; [5],dramatically suppressed
same,"AUC 0_5hr, Mouse 1, 2, 3",[3],6700 ng·h/mL and 5600 ng·h/mL
same,"Tmax, Mouse 1, 2, 3",[3],1.0 h
same,"Cmax, Mouse 1, 2, 3",[3],1900 ng/mL
same,EC50,"T. cruzi amastigotes; Table 5, general structure V",1.5 nM and 2.1 nM
N#Cc1ccc(NCc2cncn2Cc2ccc(-c3ccccc3)cc2N)cc1-c1ccccc1 [Compound 44b],EC50,"T. cruzi amastigotes; Table 5, general structure V",2.6 nM
Nc1cc(-c2ccccc2)ccc1Cn1cncc1CNc1ccc(-c2nc3ccccc3s2)c(-c2ccccc2)c1 [Compound 44d],PCR parasite detection after 100 days post infection,T. cruzi; [6],5 of 6 mice
same,PCR parasite detection after 100 days post infection,T. cruzi; [5],2 of 6 mice
same,mice with parasitemia suppressed below PCR detectability,"T. cruzi; 50 mg/kg twice per day, day 100",4 of 6
same,suppression of parasitemia in blood (microscopy),[2]; [6],dramatically suppressed
same,suppression of parasitemia in blood (microscopy),[2]; [5],most suppression
same,"AUC 0_5hr, Mouse 1, 2, 3",[3],32400 ng·h/mL and 29000 ng·h/mL
same,"Tmax, Mouse 1, 2, 3",[3],2.0 h
same,"Cmax, Mouse 1, 2, 3",[3],8600 ng/mL
same,drug loss from plasma out to 5 hr,[3]; mice,significant drug loss was not observed
Nc1cc(-c2ccccc2)ccc1Cn1cncc1CNc1ccc(-c2cncs2)c(-c2ccccc2)c1 [Compound 44e],EC50,"T. cruzi amastigotes; Table 5, general structure V",13 nM
"CC[C@@H]([C@H](C)O)n1ncn(-c2ccc(N3CCN(c4ccc(OC[C@@H]5CO[C@@](Cn6cncn6)(c6ccc(F)cc6F)C5)cc4)CC3)cc2)c1=O [Posaconazole, posaconazole, reference compound]",PCR parasite detection after 100 days post infection,T. cruzi; [6],0 of 6 mice
same,suppression of parasitemia in blood (microscopy),[2]; [6],most suppression
same,terminal phase half-life,[4],7 to 9 h
